The species named for experiment [1] is Rattus norvegicus. Nature of the experiment: Tested for potentiating activity on the responses of rat anococcygeus muscle to norepinephrine (NE)at a concentration of 3 x 10 E -7 M. It is filed as functional, Muscle tissue. In short, it runs like this:
(§1)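 Isolated rat anococcygeus muscle. Concentration-response curves to norepinephrine (NE) were run with and without the test compound, and potentiation was judged from the shift at low NE concentrations. pD2 is the negative log of the molar NE concentration giving 50% of maximal response. Activity ratio is the antilog of the pD2 difference with versus without compound, with no compound set at 1.0. n is the number of experiments.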

The species entered for experiment [2] is Rattus norvegicus. In words: Tested for potentiating activity on the responses of rat anococcygeus muscle to norepinephrine (NE)at a concentration of 3 x 10 E -6 M. It is filed as functional, Muscle tissue. The essentials:
as §1

A short description of experiment [3]: Activity ratio, difference between the pD2 values for NE obtained in the absence and presence at 10 E -6 M. It is filed as functional. The essentials: as §1
Experiment [4] in a line: Activity ratio, difference between the pD2 values for NE obtained in the absence and presence at 3 x 10 E -7 M. It is filed as functional. The essentials:
as §1

Experiment [5] can be described thus: Activity ratio, difference between the pD2 values for NE obtained in the absence and presence at 3 x 10 E -6 M. It is filed as functional. In short, it runs like this:
as §1

The species named for experiment [6] is Rattus norvegicus. In words: Tested for potentiating activity on the responses of rat anococcygeus muscle to norepinephrine (NE)at a concentration of 0 (absence of potentiating compound). It is filed as functional, Muscle tissue. In short, it runs like this: as §1
Experiment [7] in a line: Activity ratio, difference between the pD2 values for NE obtained in the absence and presence at 0 (absence of potentiating compound). It is filed as functional. In short, it runs like this:
as §1

The species entered for experiment [8] is Rattus norvegicus. In words: Tested for potentiating activity on the responses of rat anococcygeus muscle to norepinephrine (NE)at a concentration of 10 E -6 M. It is filed as functional, Muscle tissue. In short, it runs like this:
as §1

Experiment [9] can be described thus: Activity ratio, difference between the pD2 values for NE obtained in the absence and presence at 3 x 10e-7 M. It is filed as functional. The essentials:
as §1

Experiment [10] can be described thus: Activity ratio, difference between the pD2 values for NE obtained in the absence and presence at 10e-7 M. It is filed as functional. In short, it runs like this: as §1
For experiment [11], the species on record is Rattus norvegicus. In words: Tested for potentiating activity on the responses of rat anococcygeus muscle to norepinephrine (NE)at a concentration of 3 x 10e -7 M. It is filed as functional, Muscle tissue. The essentials:
as §1

For experiment [12], the species on record is Rattus norvegicus. In words: Tested for potentiating activity on the responses of rat anococcygeus muscle to norepinephrine (NE)at a concentration of 3 x 10e-6 M. It is filed as functional, Muscle tissue. The essentials: as §1
Experiment [13] can be described thus: Activity ratio, difference between the pD2 values for NE obtained in the absence and presence at 10e-6 M. It is filed as functional. The essentials: as §1
For experiment [14], the species on record is Rattus norvegicus. Nature of the experiment: Tested for potentiating activity on the responses of rat anococcygeus muscle to norepinephrine (NE)at a concentration of 10e-6 M. It is filed as functional, Muscle tissue. The essentials: as §1
The species entered for experiment [15] is Rattus norvegicus. Nature of the experiment: Tested for potentiating activity on the responses of rat anococcygeus muscle to norepinephrine (NE)at a concentration of 10e-7 M. It is filed as functional, Muscle tissue. In short, it runs like this:
as §1

The nature of experiment [16]: Activity ratio, difference between the pD2 values for NE obtained in the absence and presence at 10 E -7 M. It is filed as functional. In short, it runs like this: as §1
The species named for experiment [17] is Rattus norvegicus. In words: Tested for potentiating activity on the responses of rat anococcygeus muscle to norepinephrine (NE)at a concentration of 10 E -7 M. It is filed as functional, Muscle tissue. The essentials: as §1

SMILES strings stand for the structures.

For `CN1Cc2ccccc2[C@@](O)(c2ccccc2)C1`, the pD2 was found to be 6.24 in experiment [1], 6.27 in experiment [2], 6.23 in experiment [6] and 6.23 in [8]. The Ratio in [3] was 1; in [4] it was 1; in experiment [5], 1.1; in [7], 1.
Regarding `CN1Cc2ccccc2C(O)(c2ccccc2)C1` (racemic), the Ratio in experiment [9] was 3; in experiment [10], 1.5; in [5] it was 17.8; in experiment [13] it was 8.5; in experiment [7], 1. Besides, the pD2 in experiment [11] is listed as 6.73; in [12], 7.5; in experiment [6], 6.25; in experiment [14], 7.18; in experiment [15] it was 6.42.
With `CN1Cc2ccccc2[C@](O)(c2ccccc2)C1`, the pD2 in experiment [1] worked out at 7.01; in [2], 7.56; in [6], 6.23; in experiment [17] it was 6.6; in experiment [8], 7.28. For the same compound, the Ratio in experiment [3] was found to be 11.2; in experiment [16], 2.3; in [4] it was 6; in experiment [5], 21.4; in [7], 1.
